The entries come from a sample that favours hits as a whole.
Calb biofilm kill = clotrimazole potentiators killing C. albicans biofilm, primary screen, 4-compound mixtures; C. albicans biofilm persisters + clotrimazole, fluorescence viability; primary screen in compound mixtures of four per well; AID 1242, 2008; 120,000 tested, 0.02% active; inhibition, % at 7.6 µM;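 active = inhibition above 30.3% in the primary screen of four-compound pools, then above 30% when the compound was retested; inconclusive = passed the primary limit but could not be retested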;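 also: compounds exposed to preformed 24 h biofilms for 48 h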
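System: C. albicans CAF4-2 wild-type biofilms; Medium: RPMI/MOPS medium, pH 7.0; Reagent: Clotrimazole, 50 µg/mL; Times: biofilm formation 24 h, compound exposure 48 h, 37 °C; Detection: 2-h Alamar Blue fluorescence, 535/590 nm excitation/emission; Evaluation: percent inhibition of biofilm viability.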
ROMK primary = ROMK potassium channel modulators, primary screen, cell-based, thallium flux, MLSMR library; ATP-sensitive inward rectifier potassium channel 1 (Homo sapiens), P48048; 130,000 tested, 2% active; B-score at 10 µM; AID 1918, 2009; Tet-inducible ROMK, thallium flux fluorescence; actives lie on both sides;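 active = signal ratio slope over the read window, or its plate-corrected B-score, at least 3 SD from the plate mean, either direction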;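 also: B-score of the F/F0 ratio slope over 7 to 12 s after thallium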
Target sequence (P48048 whole entry, looked up): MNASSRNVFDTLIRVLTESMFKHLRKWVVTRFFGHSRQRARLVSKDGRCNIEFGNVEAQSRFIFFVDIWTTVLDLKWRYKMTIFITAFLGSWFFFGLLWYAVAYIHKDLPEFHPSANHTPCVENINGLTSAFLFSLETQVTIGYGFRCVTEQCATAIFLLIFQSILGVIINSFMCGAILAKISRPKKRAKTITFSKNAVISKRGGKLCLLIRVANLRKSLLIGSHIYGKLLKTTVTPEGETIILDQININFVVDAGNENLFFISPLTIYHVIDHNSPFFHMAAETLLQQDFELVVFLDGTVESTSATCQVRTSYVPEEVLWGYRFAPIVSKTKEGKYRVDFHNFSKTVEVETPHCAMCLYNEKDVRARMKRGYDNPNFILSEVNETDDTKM
ROMK hit retest = ROMK channel modulator hit retest, confirmation, cell-based, thallium flux, duplicate, resupplied hits; shares compounds with ROMK primary; fluorescence ratio; active compounds read low; normalized thallium flux (F/F0 slope) at 10 µM; 3,000 tested, 54% active;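 active = Flux at 10 µM at least 3 SD below or above vehicle control mean in one or both replicates; inconclusive = no clear call, values can overlap the other calls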
Hits are given with their value; – = inactive; ? = inconclusive; · = no result shown.

SMILES | Calb biofilm kill | ROMK primary | ROMK hit retest
O=C(Nc1ccc(Cl)cc1)N1N=CCC1c1ccccc1 (configuration not stated) | – | -3.1 | 0.064
CC(=O)c1cccc(NC(=O)c2nccnc2C(=O)O)c1 | · | – | ·
O=C(CCc1nc2ccccc2s1)Nc1cccnc1 | – | – | ·
CCOC(=O)Cc1csc(NC(=O)Nc2cccc(OC)c2)n1 | – | – | ·
Cc1ccc(/C=C/C(=O)Nc2ccccc2C(N)=O)cc1 | – | · | ·
O=C1C2C(c3cccc(/C=C/c4ccccc4)c3)CC=CC2C(c2ccc3ccccc3c2)N1Cc1ccccc1 (configuration not stated) | – | · | ·
CCC(C)n1c(SCC(=O)Nc2cc(C(C)(C)C)nn2-c2ccccc2)nc2ccccc2c1=O (configuration not stated) | – | – | ·
COC(=O)Cn1c(C)c(C#N)c2ccccc21 | – | · | ·
CCOC(=O)C(=CNc1cccc(C)c1C)C(=O)OCC | · | – | ·
CCOc1c(Br)cc(CNc2ccc3c(c2)OCCO3)cc1OC | · | – | ·
COc1cc(CNc2nnnn2C)ccc1OCc1c(F)cccc1Cl | – | – | ·
CCOC(=O)Cn1cnc(-c2ccc([N+](=O)[O-])cc2)c1 | – | – | ·
COc1ccccc1OCCOCCOc1ccccc1Cl | – | -2.8 | –
O=C(NC(=S)Nc1ccccc1N1CCOCC1)c1ccc(-c2ccccc2F)o1 | – | · | ·
O=C(CNC1CCCCC1)Nc1cc(S(=O)(=O)N2CCOCC2)ccc1Cl | – | – | ·
O=C(Nc1ccc(Oc2cccc(C(F)(F)F)c2)nc1)c1ccccc1 | – | · | ·
COc1ccc(NC(=O)C(Sc2nnc3ccccn23)c2ccccc2)cc1Cl (configuration not stated) | – | · | ·
CC[C@H](C)[C@H](NC(N)=O)C(=O)Nc1ccc(C)cc1 | – | – | ·
Cc1nc(SCC(=O)O)c(C#N)c(C)c1CC(=O)c1ccccc1 | – | – | ·
Cc1ccc(OCC(O)Cn2c(=N)n(Cc3ccccc3)c3ccccc32)cc1 (configuration not stated) | · | -4.6 | 0.052
O=C(COC(=O)c1ccc(F)cc1)Nc1cc(S(=O)(=O)N2CCOCC2)ccc1N1CCCC1 | – | – | ·
CC(=O)c1sc(-c2ccccc2)cc1NS(=O)(=O)c1ccccc1 | – | · | ·
Cn1c(C2CCCCC2)nc2c1c(=O)[nH]c(=O)n2Cc1ccccc1 | – | 3.2 | 0.098
CC(O)CNc1nc2ccccc2n1CC(=O)NC12CC3CC(CC(C3)C1)C2 (configuration not stated) | – | -2.7 | 0.066
CC1=CC(C)(C)N(S(=O)(=O)c2ccc(C)cc2)c2ccccc21 | · | 3.2 | –
SMILES | Calb biofilm kill | ROMK primary | ROMK hit retest
CCNC(=O)CC1C(=O)N(CC)C(=S)N1NC(=O)c1ccccc1 (configuration not stated) | – | · | ·
Cc1ccc(Cl)cc1N1CCN(C(=O)Cn2ccc3ccccc3c2=O)CC1 | · | -3.64 | ·
CN(C)S(=O)(=O)c1ccc(Cl)c(NC(=O)COC(=O)c2ccc(O)cc2)c1 | – | – | ·
S=c1[nH]cnc2scc(-c3ccc(Cl)cc3)c12 | – | · | ·
CCN(CC)S(=O)(=O)c1ccc(Cl)c(NC(=O)COC(=O)c2ccc(O)cc2)c1 | – | – | –
Cn1c(Cc2ccccc2)nnc1SCc1nc2ccccc2c(=O)[nH]1 | – | – | –
CC(C)OC(=O)C[N+](C)(C)CCN1C(=O)C2C(c3ccccc3)C=CC(c3ccccc3)C2C1=O (configuration not stated) | – | -3.3 | ?
COc1ccc(NS(=O)(=O)c2ccc(NS(C)(=O)=O)cc2)cc1 | · | -3.2 | –
CC(=O)Nc1nc2c(s1)C(=O)NCCC2 | – | – | ·
CNC(=O)COc1ccc(S(=O)(=O)Nc2ccc(OC)cc2)cc1 | – | – | ·
CC(C)(C)CC(=O)Nc1nnc(C(F)(F)F)s1 | – | – | ·
O=C(Nc1cccnc1)c1cc(-c2ccccc2O)on1 | – | 3 | ?
O=C1N/C(=C/c2ccc(N3CCCC3)cc2)C(=O)N1c1ccccc1 | – | – | ·
Cc1nn(C)c(C(=O)Sc2ccccc2)c1[N+](=O)[O-] | – | – | ·
COc1ccc(/C=C2/C(=O)OCc3cc(OC)c(OC)cc32)cc1 | – | 2.6 | –
CCc1cc2c(SCc3nc4sc(C(C)=O)c(C)c4c(=O)[nH]3)ncnc2s1 | – | · | ·
COc1ccccc1C(=O)C1CCCN(C(=O)CCn2cnnn2)C1 (configuration not stated) | – | · | ·
CN1CCC2(CC1)N=C(c1ccc(F)cc1)C(=S)N2C(=O)c1ccc(C(C)(C)C)cc1 | – | · | ·
CC(C(=O)NC1CCCc2ccccc21)N1CCN(Cc2ccc3c(c2)OCO3)CC1 (configuration not stated) | · | -3 | 0.058
O=[N+]([O-])c1ccc(N/N=C/c2sc(N3CCOCC3)nc2-c2ccccc2)c(S(=O)(=O)Nc2ccc(Cl)cc2)c1 | – | – | ·
CNCCCC1c2ccccc2C=Cc2ccccc21 | – | · | ·
CCCCNC(=O)C(=O)NCCCn1ccnc1 | – | – | ·
Cc1ccc(N2C(N)=C(C#N)C(c3cc(CN4CCOCC4)cs3)C3=C2CC(C)(C)CC3=O)cc1 (configuration not stated) | – | – | ·
Cc1nn(CC(O)COc2ccc3c(c2)CCC3)c(C)c1C (configuration not stated) | · | -3.7 | 0.066
CC1=NOC(=O)/C1=C\c1ccc(-c2ccc(Cl)c(C(=O)O)c2)o1 | – | – | ·
SMILES | Calb biofilm kill | ROMK primary | ROMK hit retest
Cc1ccc(CNc2nc(Cl)c(C#N)s2)cc1 | – | 1.12 | –
Cc1cc(CSc2nc(C)cc(=O)[nH]2)c2ncccc2c1 | – | -11 | –
Cc1ccc(NC(=O)CSc2ncnc3ccccc23)cc1S(=O)(=O)N1CCCCCC1 | – | – | ·
COc1ccc(/C=N/NC(=O)c2cccc(OC(F)(F)C(F)F)c2)c(OC)c1OC | – | – | ·
CCC(c1nnnn1C1CCCC1)N1CCN(c2cccc(OC)c2)CC1 (configuration not stated) | – | – | ·
COC(=O)CSc1nc(-c2ccccc2)c2c(c1C#N)CCCC2 | · | – | ·
COC(=O)Cn1ncc2c3ccccc3n(Cc3ccccc3)c2c1=O | · | – | ·
O=C1CCCCc2sc(Br)c([N+](=O)[O-])c2N1 | – | · | ·
COc1ccc(-c2cc(C(=O)Nc3cc(S(=O)(=O)N4CCOCC4)ccc3N3CCOCC3)c3ccccc3n2)cc1 | – | 1.8 | 0.065
CCOc1ccc(C2C([N+](=O)[O-])=C(C)N(C)C(=O)N2C)cc1OC (configuration not stated) | – | – | ·
CCN(CC)S(=O)(=O)c1ccc(Cl)c(NC(=O)COC(=O)c2cccn2C)c1 | – | 2.7 | –
CC(C)(C)CC(C)(C)NC(=O)/C=C/C(=O)O | – | · | ·
COc1cc(CNc2ccc(C)c(C)c2)cc(OC)c1OC | · | 3.4 | –
CC(=O)c1sc(-c2ccccc2)cc1NS(=O)(=O)c1ccc(C)cc1 | – | 2.68 | ·
C[C@@H]1CCC[C@H](C)N1Cc1nc(Cc2ccccc2Cl)no1 | – | – | ·
O=C(Nc1ccc(F)cc1)c1nn(-c2ccccc2)c(=O)cc1Cl | – | -3.3 | 0.066
O=C(Cn1cc(S(=O)(=O)N2CCN(c3ccccc3F)CC2)c2ccccc2c1=O)NCCCN1CCCCCC1 | – | – | ·
